Assay results gathered from unrelated publications.
Protocols differ between the studies behind these lines.
Target: Histamine H2 receptor (HRH2, Homo sapiens, UniProt P25021)

O=C(c1ccc(F)cc1)N(Cc1ccccc1)C1CCCCC1  inhibition (cell-free assay; 10 µM): -3%
COCCOc1nc(-c2ccc(Cl)nc2)nc2c1CN(C(=O)c1ncn3ccccc13)CC2  inhibition (ligand displacement; 10 µM): -0.24%
O=C(c1ccc(Cl)cc1)N(Cc1ccccc1)C1CCCCC1  inhibition (cell-free assay; 10 µM): -27.3%
O=C(Nc1ccc(S(=O)(=O)N2CCC(Cl)CC2)cc1)c1ccc([N+](=O)[O-])o1  inhibition (ligand displacement, radioligand; 10 µM): 10%
N#Cc1ccc(Nc2ccc3[nH]c(=O)[nH]c3c2)c(Cl)c1  inhibition (cell-free assay; 10 µM): 2.26%
N#Cc1cc(Cn2c(N3CCCC3)nc3ccccc32)ccc1F  inhibition (ligand displacement; 10 µM): 64.1%
N=C(NCCCCCCCCCCCCN)NCCCc1c[nH]cn1  Emax (GTPγS binding, agonist, radiometric; cell membranes): 66%
CCCNc1nc2ccccc2n1Cc1ccc(Cl)cc1  inhibition (ligand displacement; 10 µM): 83.3%
CCN(CC)c1ccc(C2Nc3ccc(C(=O)c4ccccc4)cc3NC3=C2C(=O)CC(C)(C)C3)cc1 (stereo not drawn)  inhibition (ligand displacement, radioligand; 10 µM): 38%
CCN(Cc1ccccc1C(F)(F)F)C(=O)C1CCN(S(=O)(=O)c2ccc3[nH]ncc3c2)CC1  inhibition (ligand displacement, radioligand; 10 µM): 5%
O=C1N=C(N2CCCCN2)S/C1=C\c1ccc(F)cc1O  inhibition (ligand displacement, radioligand; 10 µM): < 10%
Cc1nc(N)sc1CCCNC(=N)NCCCCCCCCNC(=N)NCCCc1sc(N)nc1C  Emax (GTPγS binding, agonist, radiometric; cell membranes): 52%
